Reference: ChEMBL document CHEMBL1128429, “Synthesis and structure-activity relationships of 6-heterocyclic-substituted purines as inactivation modifiers of cardiac sodium channels” (J Med Chem, 1995)
The source made the active and inactive calls.

How the values were obtained:
[1] = test system: Sodium channel protein type 5 subunit alpha (Cavia porcellus); assay: Inactivation process of guinea pig cardiac Na channels expressed in xenopus oocytes was determined by measuring increase in current integral in presence of compound versus control at 10 uM; settings: oocyte
Oryctolagus cuniculus [2] = organism: Oryctolagus cuniculus; assay: Concentration which increased contractility by 20% in rabbit; Negative inotropic effect observed; assay type: functional, organism-based
Summary of the method: (§1)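 Langendorff-perfused rabbit heart, 45 min equilibration, then five cumulative concentrations with 15 min exposure each. Contractility read as dP/dt; the nanomolar concentration raising it by 20% was derived from the concentration–response curve. Repeated-measures ANOVA, mean change from control ± SEM.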

Oryctolagus cuniculus [3] = organism: Oryctolagus cuniculus; assay: Antiarrhythmic activity was determined by measuring the concentration that produced a 20 ms increase in ERP; no effect at </= 3; assay type: functional, organism-based; settings: Heart
Summary of the method: (§2)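 Langendorff-perfused rabbit heart, equilibrated 45 min before control. ERP measured after 15 min exposure to each of five cumulative concentrations: single premature stimulus scanning diastole at twice threshold. Concentration giving a 20 ms ERP increase taken from the concentration–response curve; repeated-measures ANOVA, mean change ± SEM.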

Cavia porcellus = organism: Cavia porcellus; assay: Effect on inactivation processes of guinea pig cardiac Na channels expressed in Xenopus oocytes was determined by measuring the increase in current integral in the presence of compound Vs control at 10 uM; assay type: functional
Summary of the method: (§3)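 Guinea pig heart RNA injected into defolliculated stage V–VI Xenopus oocytes; two-microelectrode voltage clamp at 21–23 °C with standard HEPES buffer perfusion, pH 7.5. Current integrated at the I–V peak (−10 mV) after the capacity transient settled. One test concentration (10 μM) per oocyte; percent change in integral calculated against that oocyte's control, reported ± SEM.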

[4] = Effective concentration against Xenopus oocytes expressing human heart Na channel; assay type: functional, cell-based; settings: oocyte
Summary of the method: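 HH1 human cardiac Na channel cRNA in oocytes; perfusate Na 140 mM, 21–23 °C, integral taken at −20 mV. At least three concentrations, n ≥ 3 each, single concentration per oocyte. Pooled data gave the EC50 (nM producing 50% integral increase) by linear regression over the lower, non-blocking range.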

[5] = Effective concentration against Xenopus oocytes expressing guinea pig heart Na channel; assay type: functional, cell-based, Cavia porcellus; settings: oocyte
Summary of the method: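 Guinea pig heart RNA in Xenopus oocytes, voltage clamp at 21–23 °C, integral taken at −10 mV. Three or more concentrations, n ≥ 3 each, one per oocyte. Pooled percent-change data plotted semilogarithmically; EC50 (nM giving 50% integral increase) obtained by linear regression over the range lacking significant current block.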

Oryctolagus cuniculus [6] = organism: Oryctolagus cuniculus; assay: Antiarrhythmic activity was determined by measuring the concentration that produced a 20 ms increase in ERP; assay type: functional, Heart
Summary of the method: as §2

Oryctolagus cuniculus [7] = organism: Oryctolagus cuniculus; assay: Concentration which increased contractility by 20% in rabbit; assay type: functional
Summary of the method: as §1

[8] = Inactivation processes of human heart Na channel expressed in Xenopus oocytes as increase in current at 10 uM; assay type: functional, Oocyte
Summary of the method: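 Oocytes injected with cRNA transcribed from human cardiac Na channel (HH1) cDNA. Two-microelectrode voltage clamp at 21–23 °C, perfusion buffer with Na raised to 140 mM. Current integrated at −20 mV after the capacity transient settled. Single 10 μM exposure per oocyte; percent change in integral versus control, ± SEM.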

Oryctolagus cuniculus [9] = organism: Oryctolagus cuniculus; assay: Concentration which increased contractility by 20% in rabbit; no effect; assay type: functional, organism-based
Summary of the method: as §1

Oryctolagus cuniculus [10] = organism: Oryctolagus cuniculus; assay: Concentration which increased contractility by 20% in rabbit; no effect at </=3 uM; assay type: functional, organism-based
Summary of the method: as §1

Oocyte = assay: Inactivation of guinea pig cardiac Na channel expressed in Xenopus oocytes as increased current at 10 uM; insoluble; assay type: functional, cell-based; settings: Cavia porcellus
Summary of the method: as §3

SMILES	Change [1] [%]	EC50 [4] [µM]	EC50 [5] [µM]	EC20 (Oryctolagus cuniculus [6]) [µM]	dP/dt (Oryctolagus cuniculus [7]) [nM]	Change [8] [%]	other results
O[C@H](CN1CCN(C(c2ccccc2)c2ccccc2)CC1)Cn1cnc2c(-n3cccc3)ncnc21	21						dP/dt (Oryctolagus cuniculus [2]): inactive; EC20 (Oryctolagus cuniculus [3]): inactive
OC(CN1CCN(C(c2ccccc2)c2ccccc2)CC1)Cn1cnc2c(-c3ccc4ccccc4c3)ncnc21 (stereo unspecified)							Change (Cavia porcellus): -66%
O[C@@H](CN1CCN(C(c2ccccc2)c2ccccc2)CC1)Cn1cnc2c(-n3cccn3)ncnc21	1226	0.9	0.099	0.018	40	540	
OC(CN1CCN(C(c2ccccc2)c2ccccc2)CC1)Cn1cnc2c(-n3cccn3)ncnc21 (stereo unspecified)	372		0.158	0.081	40		
Cc1cn(-c2ncnc3c2ncn3CC(O)CN2CCN(C(c3ccccc3)c3ccccc3)CC2)cn1 (stereo unspecified)	126		> 3				EC20 (Oryctolagus cuniculus [3]): inactive
O[C@@H](CN1CCN(C(c2ccccc2)c2ccccc2)CC1)Cn1cnc2c(-c3ccccc3)ncnc21	413	2	0.526	0.425		128	dP/dt (Oryctolagus cuniculus [9]): inactive
Nc1ncnc2c1ncn2C[C@@H](O)CN1CCN(C(c2ccccc2)c2ccccc2)CC1	139		1.03	0.109	89		
N#Cc1cc2c(OCC(O)CN3CCN(C(c4ccccc4)c4ccccc4)CC3)cccc2[nH]1 (stereo unspecified)	239	2.31	1.92	0.43		174	dP/dt (Oryctolagus cuniculus [10]): inactive
OC(CN1CCN(C(c2ccccc2)c2ccccc2)CC1)Cn1cnc2c(-n3ccnc3)ncnc21 (stereo unspecified)	680		0.63	0.027	46		
O[C@@H](CN1CCN(C(c2ccccc2)c2ccccc2)CC1)Cn1cnc(-n2cccc2)c2ncnc1-2	711	0.29	0.085	0.043	377	540	
OC(CN1CCN(C(c2ccc(Cl)cc2)c2ccc(Cl)cc2)CC1)Cn1cnc2c(-n3cccc3)ncnc21 (stereo unspecified)							Change (Oocyte): Insoluble
Nc1ncnc2c1ncn2CC(O)CN1CCN(C(c2ccccc2)c2ccccc2)CC1 (stereo unspecified)	212		1.41	0.307	128		
O[C@@H](CN1CCN(C(c2ccccc2)c2ccccc2)CC1)Cn1cnc(-c2ccccc2)c2ncnc1-2	378	1.6	0.16	0.141	434	201	
OC(CN1CCN(C(c2ccccc2)c2ccccc2)CC1)Cn1cnc2c(-n3cncn3)ncnc21 (stereo unspecified)	1664		0.204	0.057	60		
N#Cc1ncnc2c1ncn2CC(O)CN1CCN(C(c2ccccc2)c2ccccc2)CC1 (stereo unspecified)	1328		0.399	0.26	250		
Cc1cnn(-c2ncnc3c2ncn3CC(O)CN2CCN(C(c3ccccc3)c3ccccc3)CC2)c1 (stereo unspecified)	868		0.585	0.216	300		
